Screening results: PubChem, Sanford-Burnham Center for Chemical Genomics
SUMO1-SIM PPI = modulators of human SUMO1-mediated protein-protein interactions | P63165 | SUMO1 binding to a labelled peptide, TR-FRET, 1 h | inhibition, % at 20 µM | hit rate 0.33% among 360,000 | AID 602429; in the data active means inhibition above about 37%
STEP inh = blocks human striatal-enriched tyrosine phosphatase | P54829 | recombinant STEP, OMFP fluorogenic substrate, fluorescence | inhibition, % at 20 µM | hit rate 0.25% among 360,000;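 active means inhibition at 20 µM, scaled per plate between control wells, above about 37%, limit read from the data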;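 further: 0% = DMSO with enzyme and substrate and 100% = substrate only without enzyme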
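System: isolated STEP enzyme; schedule: 20 min enzyme reaction at room temperature, protected from light; medium: Bis-Tris buffer pH 6.0, 2.5 mM DTT, 0.005% Tween 20; signal: fluorescence, 480/540 nm; dosing: single compound dose of 20 µM, 1% DMSO final; also added: OMFP substrate, 25 µM final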
Scp1 inh = Scp-1 (human) phosphatase inhibition. Recombinant Scp1, phosphopeptide, malachite green phosphate absorbance. AID 493091. hit rate 0.88% among 340,000. inhibition, % at 20 µM;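 active means inhibition above about 50% at 20 µM, limit read from the data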;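 further: plate controls were DMSO wells with enzyme for no effect and wells lacking enzyme for full effect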
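Test system – truncated SCP-1 phosphatase (76-261aa) · Reagent – Phosphorylated 17-residue peptide substrate · Incubation – 45 min room-temperature reaction, 5 min colour, 30 min stabiliser · Detection – colorimetric phosphate reagent with accelerator and stabiliser, absorbance at 630 nm · Measure – % inhibition at 20 µM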
DNMT1 inh = blocks human DNA methyltransferase DNMT1 | DNMT1 molecular beacon, Hinp1I cleavage, fluorescence | inhibition (reported as % activation of signal), % at 10 µM | hit rate 0.83% among 360,000 | AID 588458; in the data active means inhibition above about 50%
Target sequence (P26358 504-1616 limits assumed): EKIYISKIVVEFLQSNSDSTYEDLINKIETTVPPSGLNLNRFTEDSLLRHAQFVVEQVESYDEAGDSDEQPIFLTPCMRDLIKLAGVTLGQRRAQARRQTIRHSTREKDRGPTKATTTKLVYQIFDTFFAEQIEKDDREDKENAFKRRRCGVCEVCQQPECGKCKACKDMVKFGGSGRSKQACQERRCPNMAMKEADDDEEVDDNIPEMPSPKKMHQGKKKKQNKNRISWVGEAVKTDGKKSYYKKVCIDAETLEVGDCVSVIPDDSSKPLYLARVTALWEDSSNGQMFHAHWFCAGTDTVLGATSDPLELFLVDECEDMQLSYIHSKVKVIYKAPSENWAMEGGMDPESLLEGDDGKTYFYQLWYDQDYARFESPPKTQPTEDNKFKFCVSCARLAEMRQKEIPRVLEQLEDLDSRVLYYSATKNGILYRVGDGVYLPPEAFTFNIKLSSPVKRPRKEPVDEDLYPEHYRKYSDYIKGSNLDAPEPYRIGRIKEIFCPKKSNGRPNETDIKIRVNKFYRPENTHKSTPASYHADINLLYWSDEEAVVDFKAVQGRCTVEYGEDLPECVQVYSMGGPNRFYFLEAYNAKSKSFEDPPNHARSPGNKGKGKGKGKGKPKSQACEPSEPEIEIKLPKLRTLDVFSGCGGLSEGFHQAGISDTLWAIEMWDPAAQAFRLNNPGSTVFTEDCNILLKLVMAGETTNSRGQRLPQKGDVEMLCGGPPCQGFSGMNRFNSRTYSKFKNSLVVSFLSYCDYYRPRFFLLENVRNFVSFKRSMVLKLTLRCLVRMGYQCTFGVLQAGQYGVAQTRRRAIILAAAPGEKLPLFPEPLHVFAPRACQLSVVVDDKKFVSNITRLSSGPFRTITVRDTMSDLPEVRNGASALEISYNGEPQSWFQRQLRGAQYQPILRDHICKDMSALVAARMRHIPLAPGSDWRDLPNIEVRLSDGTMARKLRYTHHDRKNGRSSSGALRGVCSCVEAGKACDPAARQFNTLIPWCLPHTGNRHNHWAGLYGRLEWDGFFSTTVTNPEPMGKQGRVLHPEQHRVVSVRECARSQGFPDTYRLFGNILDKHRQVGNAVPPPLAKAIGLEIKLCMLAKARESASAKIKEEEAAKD
LMPTP block = LMPTP (human) inhibition. inhibition, % at 20 µM. AID 651560. P24666. hit rate 0.22% among 360,000. recombinant LMPTP-A, OMFP fluorogenic substrate, fluorescence intensity;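 active means compounds that cut the enzyme signal by at least half of the control window in the single-dose screen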;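 further: plate controls were DMSO wells with enzyme plus substrate for no effect and substrate without enzyme for full effect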
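Test system: LMPTP-A phosphatase enzyme. Amount: LMPTP-A at 0.625 nM final in the reaction. Reagent: OMFP substrate, 400 µM final. Times: 50 min at room temperature. Signal: endpoint fluorescence intensity from OMFP dephosphorylation. Read-out basis: % inhibition. Benchmarks: no-enzyme and uninhibited controls.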
DNMT1 interf DR = shows spectral interference in the DNMT1 beacon assay. molecular beacon fluorescence, spectral interference counter-screen. AID 602382. 200 tested, under 10 active. shares compounds with DNMT1 inh. IC50, µM; call rule not given here
DNMT1 inh conf = DNMT1 inhibition confirmation, single concentration | shares compounds with DNMT1 inh | DNMT1 molecular beacon HinP1I cleavage, fluorescence | inhibition, % at 10 µM | hit rate 8% among 2,300;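 active means average inhibition of at least 30% in the single-concentration confirmation test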
DNMT1 interf = shows spectral interference in the DNMT1 beacon assay; AID 602387; hit rate 1% among 2,300; shares compounds with DNMT1 inh; activation (fluorescence interference), % at 10 µM; DNMT1 molecular beacon spectral interference counterscreen, fluorescence 485/520;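 active means activation of at least 30% at 10 µM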;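 further: DNMT1 catalytic domain with a HinP1I cleavage step and a FAM/dabcyl DNA beacon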
An asterisk follows results filed as active; . = not tested or not shown. A selection: hits, their analogues and other compounds. The true share with any hit is near 1.8%.

SMILES	SUMO1-SIM PPI	STEP inh	Scp1 inh	DNMT1 inh	LMPTP block	DNMT1 inh conf	DNMT1 interf	others
CCc1cccc(NC(=O)Cn2c3[n+](c4ccc(C(F)(F)F)cc42)CCCCC3)c1	-2	2	19	0	-1	.	.
CNC(=O)CSc1nnc(SCCC(=O)O)s1	5	-1	-1	73*	0	0	1
O=C(NCCc1ccccc1O)c1cc2c(cc1[N+](=O)[O-])OCO2	-33	-2	0	43	-1	1	5
O=C(CSCc1ccccc1Br)NC1CC1	1	2	-5	81*	-1	0	1
CN(CC(=O)Nc1ccccc1C(F)(F)F)C(=O)c1ccccc1Sc1ccccc1C#N	3	0	-8	1	0	.	.
Cc1nn(-c2ccccc2)c(C)c1/C=N/NC(=O)c1cc(-c2ccc(Cl)s2)[nH]n1	3	-2	-2	-8	3	.	.
Cn1cccc1CC(=O)N/N=C/c1cccc([N+](=O)[O-])c1	-6	-2	1	94*	0	3	6
CCOC(=O)Cc1csc(SCn2nnc3ccccc3c2=O)n1	-6	9	4	-1	-2	.	.
O=C1c2cccc3cccc(c23)C(=O)N1/N=C/c1ccc(O)cc1O	-21	-3	-8	13	0	.	.
CCOC(=O)c1sc2nc(N3CCOCC3)c3c(c2c1N)CCC3	-17	2	-17	-12	3	.	.
O=C(CN1C(=O)NC2(CCCCC2)C1=O)Nc1ccccc1N1CCCC1	0	-1	-4	0	1	.	.
S=C(NCc1ccco1)NCc1ccco1	5	13	4	50	9	1	-1
COC(=O)[C@]1(C)N[C@H](c2ccc(SC3CCCCC3)c(OC)c2)[C@@H]2C(=O)N(C)C(=O)[C@@H]21	4	0	-3	0	0	.	.
Cc1ccc(S(=O)(=O)NC(=O)c2cccc(Br)c2)cc1	0	1	-7	3	0	.	.
CCN1C(=O)/C(=C/c2cn(-c3ccccc3)nc2-c2cccnc2)SC1=S	2	1	2	61*	-1	4	1
NC(=O)c1cc(-c2ccccc2)nc(N2CCOCC2)n1	3	-2	-5	5	0	.	.
S=c1[nH]nc(-c2ccncc2)n1/N=C/C=C/c1ccco1	27	1	8	63*	-1	4	3
CCOC(=O)C1=C(c2ccccc2)N=c2s/c(=C\c3ccco3)c(=O)n2C1c1cccs1 (configuration not stated)	1	4	29	58*	5	9	5
O=C(NCC(c1ccco1)N1CCCC1)c1cn(-c2ccccc2)nc1-c1ccc(F)cc1 (configuration not stated)	-6	1	16	0	2	.	.
COC(=O)[C@@]12CCCCN1[C@H](c1ccc(SC3CCCCC3)c(OC)c1)[C@@H]1C(=O)N(C)C(=O)[C@@H]12	4	3	-11	-7	2	.	.
CCOc1ccc(NC(=O)CN(C)C(=O)c2ccccc2CCc2ccccc2)cc1OCC	5	-2	-7	-3	1	.	.
COc1ccc(-c2nn(-c3ccccc3)cc2/C=C2/SC(=S)N(CCC(=O)O)C2=O)cc1	11	18	85*	75*	0	89*	-6	DNMT1 interf DR=>99
CN(/N=C/c1ccc(-c2ccc([N+](=O)[O-])cc2)o1)c1ccccc1	-11	7	-7	-1	10	.	.
O=C1C(Cl)=C(N2CCCC2)C(=O)N1c1ccc(F)cc1	-37	12	1	72*	1	3	3
O=C(Cc1ccccc1)NN1C(=O)c2ccccc2C1=O	2	-3	-9	-2	-3	.	.
SMILES	SUMO1-SIM PPI	STEP inh	Scp1 inh	DNMT1 inh	LMPTP block	DNMT1 inh conf	DNMT1 interf	others
CC(=O)c1c(C)[nH]c(C(=O)OCC(=O)c2ccc(Br)cc2)c1C	1	-1	.	-4	1	.	.
CCc1nnc(NC(=O)CSc2ccc(-c3ccco3)nn2)s1	1	-5	-5	4	-2	.	.
COc1ccc(C(CNC(=O)C(C)Sc2ccccc2)N2CCOCC2)cc1 (configuration not stated)	-27	1	-15	-2	-9	.	.
O=C(O)c1cc(O)c2c(c1)C(=O)c1cccc(O)c1C2=O	32	13	65*	69*	10	9	1
NC1=NC(=O)/C(=C\c2ccco2)S1	28	5	63*	74*	3	8	-1
COc1cc(CNCC(C)C)cc(Br)c1OCC(=O)Nc1ccccc1	0	1	-2	87*	0	3	4
COc1ccc(CC(=O)OCC(=O)Nc2ncc(Cl)c(C)c2Cl)cc1	7	0	7	5	-1	.	.
Cc1ccc(-c2nc3cccnc3o2)cc1NC(=O)COc1ccc(Cl)cc1C	19	5	3	73*	2	2	-7
Cc1ccc(OCC(=O)Nc2ccncc2)c(C)c1	5	2	-2	-2	-2	.	.
COc1cccc(-c2cc(=O)c3cc(NC(=O)c4ccc(Cl)cc4)ccc3[nH]2)c1	2	2	8	65*	-1	0	-1
COc1ccc(/C=N/NC(=O)c2cccnc2)cc1CN1CCCc2ccccc21	-3	0	0	-9	2	.	.
COc1cc(NC(C)=O)c2ncccc2c1NC(C)=O	1	-1	-11	-1	0	.	.
Cc1nc(NCc2cccnc2)c2c3c(sc2n1)CCCC3	4	27	-6	51*	4	1	-5
COc1cc(C(=S)N2CCCC2)ccc1O	14	0	-6	-2	-1	.	.
CC(=O)Nc1ccc(OCC(=O)Nc2ccc(Cl)c(S(=O)(=O)N3CCOCC3)c2)cc1	5	-2	.	-2	-1	.	.
CSc1nnc(-c2ccco2)c(-c2ccco2)n1	22	3	47	95*	5	2	4
O=C(NNC(=O)c1ccccc1O)c1ccco1	1	1	-7	-1	-1	.	.
COc1ccc(S(=O)(=O)NCc2ccc3c(c2)cc(C)n3C)cc1	-20	2	-7	59*	36	0	15
COc1cccc(N2CCN(CC(=O)NC(=O)NCc3ccco3)CC2)c1	7	0	9	50*	14	8	-1
CCOc1cc(/C=C2\CCCc3c2nc2ccccc2c3C(=O)O)ccc1OC	8	-50	-7	61*	-6	2	1
